From PubChem
PfGluPho inh: PfG6PD (Plasmodium falciparum) enzyme inhibition; PfGluPho enzyme, NADPH resazurin-diaphorase fluorescence; AID 504690; inhibition, % at 20 µM; actives 0.78% (n = 350,000);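 active = inhibition reaching at least a set limit at 20 µM in the primary screen, cut at about 59% in these data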;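 also: 0% = DMSO wells with substrate and 100% = DMSO wells lacking glucose-6-phosphate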
PHOSPHO1 inh: PHOSPHO1 (human) inhibition; actives 1.1% (n = 290,000); recombinant PHOSPHO1, absorbance phosphatase assay; Q8TCT1; inhibition, % at 13.3 µM; AID 1565; in the data active = inhibition above about 60%
EP2 modulator: modulators of human EP2 prostaglandin E2 receptor | AID 940 | EP2-expressing cells, cAMP HTRF FRET, PGE2 co-stimulation | induction, % at 25 µM | P43116 | actives 0.83% (n = 260,000);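 active = compounds whose cAMP rise, as percent of the full-agonist control response, exceeds 60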;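 also: rat C6 glioma line stably carrying human EP2 under a CMV promoter; the protocol text gives 20 µM as final concentration; 100% = response of wells given 1 µM PGE2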
PGE2 EP2 inh: inhibitors of human EP2 prostaglandin E2 receptor. P43116. C6 glioma cells expressing human EP2, cAMP TR-FRET; cells stimulated with saturating PGE2. inhibition, % at 25 µM. actives 0.52% (n = 260,000). AID 1422;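 active = percent inhibition above 40 after rounding to a whole number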;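 also: rat C6 glioma host cells with rolipram phosphodiesterase inhibitor present; the protocol text gives 20 µM as final concentration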
HKDC1 inh: blocks human hexokinase HKDC1 activity; Q2TB90; recombinant HKDC1, G6PDH/diaphorase resazurin coupled fluorescence; inhibition, % at 20 µM; actives 0.16% (n = 340,000); AID 493160;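 active = inhibition above about 35% when tested at 20 µM, limit read from the data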;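 also: plate controls were DMSO wells with enzyme for no effect and DMSO wells lacking enzyme for full effect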
Target sequence (Q2TB90 whole entry, looked up): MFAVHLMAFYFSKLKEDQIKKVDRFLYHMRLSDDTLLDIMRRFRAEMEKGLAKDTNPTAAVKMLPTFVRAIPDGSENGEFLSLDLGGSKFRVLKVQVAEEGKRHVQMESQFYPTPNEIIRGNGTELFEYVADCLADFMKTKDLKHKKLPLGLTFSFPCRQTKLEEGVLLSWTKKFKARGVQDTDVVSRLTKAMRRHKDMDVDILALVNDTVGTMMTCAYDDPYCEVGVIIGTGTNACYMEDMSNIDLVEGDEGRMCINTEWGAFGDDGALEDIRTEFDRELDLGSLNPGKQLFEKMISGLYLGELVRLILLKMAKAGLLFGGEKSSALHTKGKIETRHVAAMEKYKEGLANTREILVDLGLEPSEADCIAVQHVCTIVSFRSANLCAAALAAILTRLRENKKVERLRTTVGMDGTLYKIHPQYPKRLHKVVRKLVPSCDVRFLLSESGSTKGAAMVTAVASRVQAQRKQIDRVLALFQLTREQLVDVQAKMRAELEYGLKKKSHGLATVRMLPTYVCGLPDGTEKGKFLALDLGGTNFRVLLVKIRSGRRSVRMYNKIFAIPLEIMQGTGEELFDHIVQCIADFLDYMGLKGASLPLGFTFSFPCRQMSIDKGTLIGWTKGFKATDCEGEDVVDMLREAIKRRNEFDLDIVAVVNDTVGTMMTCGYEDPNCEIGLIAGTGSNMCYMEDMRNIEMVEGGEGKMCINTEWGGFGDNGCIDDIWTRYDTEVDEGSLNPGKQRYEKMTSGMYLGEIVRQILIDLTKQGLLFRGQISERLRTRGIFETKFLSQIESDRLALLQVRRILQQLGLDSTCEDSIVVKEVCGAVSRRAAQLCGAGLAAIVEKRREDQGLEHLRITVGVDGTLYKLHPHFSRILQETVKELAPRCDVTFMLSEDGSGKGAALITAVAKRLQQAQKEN
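Material: recombinant HKDC1 hexokinase; Amount: HKDC1 at 5 µg/mL; Medium: Tris pH 8.0 buffer with MgCl2, Tween-20, BSA, BME; Schedule: 90 min reaction incubation at room temperature, dark; Technique: coupled resazurin fluorescence, excitation 525 nm, emission 613 nm.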
TbHK1 inh: T. brucei hexokinase 1 inhibition. recombinant TbHK1, G6PDH-coupled NADH A340. inhibition, % at 10 µM. actives 0.11% (n = 220,000). AID 1430;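 active = inhibition of 50% or more in the single-dose primary screen; inactive = inhibition below 50%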
PfGluPho conf: confirmation of Plasmodium falciparum G6PD inhibitors. shares compounds with PfGluPho inh. recombinant PfGluPho, NADPH-diaphorase-resazurin fluorescence. inhibition, % at 20 µM. actives 34% (n = 2,400). AID 504753;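 active = inhibition of at least 50% at 20 µM in any single replicate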;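 also: 0% = DMSO with substrate and 100% = DMSO lacking glucose-6-phosphate substrate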
Diaph ctr 10uM: inhibits diaphorase or oxidizes, flagging false PfG6PD hits; actives 39% (n = 820); shares compounds with PfGluPho inh; inhibition, % at 20 µM; diaphorase-coupled resazurin reduction, fluorescence, NADPH 10 uM;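 active = average inhibition reaching 50% or more with the compound at 20 µM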;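 also: resorufin red fluorescence formed as diaphorase reduces resazurin using NADPH; 0% = DMSO with enzyme and 100% = DMSO without enzyme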
Diaph ctr 30uM: counter-screen for P. falciparum G6PD inhibitors: diaphorase inhibitors, oxidizers; shares compounds with PfGluPho inh; Diaphorase/resazurin coupled assay, resorufin fluorescence, 30 uM NADPH; inhibition, % at 20 µM; actives 29% (n = 820);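 active = inhibition averaging 50% or more, tested at 20 µM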;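 also: 0% = DMSO with enzyme and 100% = DMSO wells lacking diaphorase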
* marks the source's active call; other numbers are inactive results; . = no result given; ! = not confirmed by another sample. This is a sample that favours compounds with a hit; in the whole collection about 2.5% have one here.

SMILES | PfGluPho inh | PHOSPHO1 inh | EP2 modulator | PGE2 EP2 inh | HKDC1 inh | TbHK1 inh | PfGluPho conf | others
Cc1nc2c(C)c(C)c(C)c(C)c2nc1C | 3 | -1 | 14 | 15 | 0 | -18 | .
CCc1c(C)sc2ncn(C3CCN(C(=O)c4cc(C(C)(C)C)[nH]n4)CC3)c(=O)c12 | . | . | -14 | . | . | . | .
Cc1ccc(S(=O)(=O)SC/C=C/CSS(=O)(=O)c2ccc(C)cc2)cc1 | 116* | . | . | . | -2 | . | 66* | Diaph ctr 10uM=-21;Diaph ctr 30uM=-5
O=C(CN1CCCCC1)Nc1ccc(OCc2ccccc2)cc1 | . | . | -105 | 11 | . | . | .
O=C(Nc1nnc(S(=O)(=O)N2CCCC2)s1)c1cccc([N+](=O)[O-])c1 | 97* | 38 | . | . | 6 | . | 77* | Diaph ctr 10uM=50*;Diaph ctr 30uM=49
COc1ccccc1/C=N/NC(=O)CC(=O)Nc1ccc(Cl)c(Cl)c1 | 106* | 30 | -11 | 3 | 5 | 0 | 44
Oc1cc2c(cc1O)[C@H]1c3ccc(O)c(O)c3OC[C@@]1(O)C2 | 113* | . | . | . | 5 | . | 98* | Diaph ctr 10uM=56*;Diaph ctr 30uM=30
CCOC(=O)c1cc2c(=O)n3cccc(C)c3nc2n(Cc2ccco2)c1=NC(=O)c1cccnc1 | 60* | 10 | 4 | 10 | 25 | -14 | -1
C=CCn1c(N2CCC(C(=O)NCCc3ccccc3F)CC2)nc2ccccc21 | . | . | -42 | . | . | . | .
S=c1[nH]nc(Nc2ccc(Cl)cc2)s1 | 65* | 86* | 20 | 19 | -2 | -10 | 36
O=C(CNC(=O)c1ccccc1)NCC(=O)OCC(=O)c1ccc([N+](=O)[O-])cc1 | 59* | 0 | 19 | 8 | -9 | 26 | 55* | Diaph ctr 10uM=-18;Diaph ctr 30uM=-16
O=C(/C=C/c1ccccc1)Nc1scc(-c2ccccc2)c1C(=O)O | 61* | 37 | -10 | 6 | 2 | -21 | 26
COc1ccc(O)c(C(=O)C2c3ccccc3C(=O)N2c2ccc(C)cc2)c1 (stereo not given) | 66* | 42 | 22 | 11 | 3 | -6 | -6
COc1cccc(CNCC(=O)N2CCCC2)c1 | . | . | -5 | 6 | . | . | .
CCOC(=O)c1c(C)oc2c1c(C=NCc1ccccn1)c(O)c1ccccc12 | 68* | 37 | 13 | . | 22 | -16 | 40
Cc1c(Cl)cccc1NC(=O)c1snc2c(=O)[nH]cnc12 | . | . | -52 | 13 | . | . | .
CCc1cc2cc3c(cc2nc1SCC(=O)Nc1ccc(OC)cc1)OCCO3 | . | . | 28 | 21 | . | . | .
O=c1cc(-c2ccccc2)oc2cc(O)c(O)c(O)c12 | 102* | . | -1 | 8 | 9 | . | 95* | Diaph ctr 10uM=94*;Diaph ctr 30uM=81*
Cc1ccc(/C=c2\sc3n(c2=O)CN(c2ccc(F)cc2)CN=3)o1 | . | . | -36 | 7 | . | . | .
CC1(C)OC(c2ccccc2)=C/C(=C\C=N\NC(=O)c2ccncc2)O1 | -11 | 37 | -5 | 10 | -10 | -39 | .
O=C(CSc1nnc(SCc2ccccc2Cl)s1)N/N=C/c1c[nH]c2ccccc12 | 89* | 1 | -11 | 10 | -4 | -13 | 37
CCOC(=O)C1=C(C)Nc2ncnn2C1c1ccc(N(C)C)cc1 (stereo not given) | 61*! | 23 | 1 | 4 | -2 | -5 | 29
NC(=O)c1ccc(Oc2cccc3cccnc23)c([N+](=O)[O-])c1 | 19 | 8 | -13 | 11 | 9 | -7 | .
N#Cc1c(NC(=O)c2cc(-c3ccccc3Cl)on2)sc2c1CCCC2 | . | . | -22 | 12 | . | . | .
COc1cccc(NC(=O)N2CCC(n3nnc4cc(C(F)(F)F)ccc43)CC2)c1 | . | . | -36 | 15 | . | . | .
SMILES | PfGluPho inh | PHOSPHO1 inh | EP2 modulator | PGE2 EP2 inh | HKDC1 inh | TbHK1 inh | PfGluPho conf | others
Oc1cc(CNCc2ccccc2)c(O)cc1CNCc1ccccc1 | 70* | . | . | . | 27 | . | 49* | Diaph ctr 10uM=-6;Diaph ctr 30uM=-1
Cn1c(O)c(N=NC(=O)c2ccco2)c2ccccc21 | -3 | 19 | -14 | 21 | -4 | -37 | .
Cc1nonc1C(=O)N1CCC(Cn2nc(-c3ccccc3)ccc2=O)CC1 | . | . | 23 | . | . | . | .
O=S(=O)(Nc1c(O)ccc2ccccc12)c1ccc(F)cc1 | 76* | . | . | . | 29 | . | 40
CC1(OC(=O)C2CCCC2)C(=O)C=C2C=C(c3ccsc3)N(CC3CC3)C=C2C1=O (stereo not given) | 68* | 9 | 4 | 13 | 21 | -33 | 50* | Diaph ctr 10uM=12;Diaph ctr 30uM=14
COc1ccc2nc(SCC(=O)NCc3ccccc3)c(C#N)cc2c1 | . | . | -15 | 16 | . | . | .
O=[N+]([O-])c1ccc(NN=Cc2ccccc2O)nc1 | 10 | . | . | . | 7 | . | .
COCCN1C(=O)C(O)=C(C(=O)c2ccco2)C1c1ccc(O)c(OC)c1 (stereo not given) | . | . | -20 | 9 | . | . | .
COC1=C(Br)C(=O)c2nc(C)ccc2C1=O | 101* | . | . | . | . | . | 74* | Diaph ctr 10uM=46;Diaph ctr 30uM=37
Cc1ccc(-n2nc(C(=O)N3CCOCC3)cc2-c2ccc(Cl)cc2)cc1 | 60* | 11 | 53 | 8 | 5 | -4 | 35
COc1ccc(C(=O)NC2CCN(CC(=O)NC3CC3)CC2)cc1 | . | . | -38 | 15 | . | . | .
NC(=O)C1CCN(C(=O)Cn2nc(C(c3ccccc3)c3ccccc3)oc2=O)CC1 | . | . | -32 | 8 | . | . | .
CC(C)(C)C1=Nn2c(nnc2-c2n[nH]c3c2CCC3)SC1 | 60* | 68* | -7 | 15 | 8 | 0 | 12
COc1ccc(OC)c(NC(=O)c2nc3ccccc3s2)c1 | -3 | -29 | 33 | 10 | -5 | 1 | .
COc1ccc(CCn2c(SCC(=O)c3ccccc3)nc3ccccc3c2=O)cc1OC | . | . | 28 | 11 | . | . | .
COc1ccccc1C1(NC(=O)Cn2nc(C)cc2C)CCCC1 | . | . | -14 | . | . | . | .
CCOc1ccc(-n2c(C)nc3c(cnn3-c3ccccc3)c2=O)cc1 | . | . | -15 | 9 | . | . | .
CC1=NOC(=O)/C1=C\c1ccc(-c2ccccc2Br)o1 | 95* | -8 | 14 | 44* | 35 | 11 | 51* | Diaph ctr 10uM=-5;Diaph ctr 30uM=-2
Cc1cc2c(s1)c1cnn(Cc3ccncc3)c(=O)c1n2C | . | . | -5 | . | . | . | .
CC(C)OC(=O)C1C2C=CC3(CN(Cc4ccccc4)C(=O)C13)O2 (stereo not given) | . | . | 5 | 4 | . | . | .
Cc1cc(C=C2C(=O)c3ccccc3C2=O)c(C)n1-c1ccc(C(=O)O)cc1 | 100* | -97 | -40 | 3 | 4 | -3 | 73* | Diaph ctr 10uM=54*;Diaph ctr 30uM=61*
